Data set [1] concerns Mus musculus. The data set is described as follows: Antiarrhythmic index, ratio of LD50 for Swiss albino mouse to ED50 for calcium chloride-induced Swiss albino mouse. Format: functional, Heart. Summed up:
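ED50 taken as mean effective dose preventing arrhythmia-associated death, reported only when below ½ LD50. LD50 from acute i.v. toxicity in mice. Index computed as LD50/ED50.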

Data set [2] is described as follows: Toxicity in iv dosed Swiss albino mouse after 72 hrs. It counts as organism-based. The settings on record: in vivo. Summed up:
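Albino Swiss mice of both sexes, 18-22 g, received aqueous solutions via tail vein at increasing doses. Mortality and behavioural changes followed for 72 h. LD50 reported in mg/kg with range in parentheses.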

Data set [3] concerns Mus musculus. The data set is described as follows: Antiarrhythmic activity in iv dosed Swiss albino mouse assessed as inhibition of calcium chloride-induced cardiac arrhythmia after 15 mins. Format: functional. The settings on record: Heart, 0.25 h. Put shortly:
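Swiss albino mice received compound i.v. at doses up to ½ LD50 (acute i.v. toxicity measured beforehand). Fifteen minutes later arrhythmia was provoked by i.v. calcium chloride (3%, 280 mg/kg). ED50 was taken as the mean effective dose preventing arrhythmia-associated mortality, and was determined only when below ½ LD50.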

The subject of the next data set is Oryctolagus cuniculus. The data set can be described thus: Surface anesthetic effect in New Zealand white rabbit assessed as time duration. Format: functional. Put shortly:
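Rabbit corneal reflex test: 1% aqueous solution (0.25 ml) instilled into the conjunctival sac over 30 sec. Cornea touched with a pointer (up to 100 per series) at 8, 10, 12 and 15 min, then every 5 min. Six animals per compound; mean ± SEM.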

For data set [4], the system named is Rattus norvegicus. The data set is described as follows: Anesthetic effect in Wistar rat assessed as duration of blockage of muscle contraction by infiltration local anaesthetic activity assay. Format: functional, Muscle tissue. Summed up:
(§1)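 Shaved lumbar back skin of Wistar rats; electrical stimulation threshold for surface muscle contraction found first (rectangular pulses, 0.36 to 14.0 V, 0.3 ms, 50 Hz). 0.5% compound in saline given as 0.2 ml intradermal plus 0.2 ml subcutaneous. Threshold re-measured at 3 and 5 min, then every 5 min until back to baseline. Depth is % threshold change from initial; >2-fold rise = 100% anaesthesia. Six rats per compound.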

Data set [5] deals with Rattus norvegicus. The data set is described as follows: Anesthetic effect in Wistar rat assessed as time taken for blockage of muscle contraction by infiltration local anaesthetic activity assay. It counts as functional, Muscle tissue. Put shortly:
as §1

The subject of data set [6] is Rattus norvegicus. The data set is described as follows: Anesthetic effect in Wistar rat assessed as duration of complete blockage of muscle contraction by infiltration local anaesthetic activity assay. Format: functional, Muscle tissue. Put shortly:
as §1

Data set [7] has as its system Rattus norvegicus. The data set can be described thus: Anesthetic effect in Wistar rat assessed as increase in threshold value by infiltration local anaesthetic activity assay relative to control. It counts as functional. Put shortly: as §1
In data set [8] the test system is Rattus norvegicus. The data set is described as follows: Anesthetic effect in Wistar rat assessed as increase in depth of anesthesia after 35 mins by infiltration local anaesthetic activity assay relative to control. It counts as functional, organism-based. Summed up: as §1

The source made the active and inactive calls.

On to `Cc1ccccc1NC(=O)[C@@H]1CCCN1Cc1ccccc1.Cl`, for which, in the data set with Mus musculus [1], the “Ratio LD50/ED50” value turned out to be 3.3. In data set [2], the LD50 at 72 h was determined as 35.5 mg/kg. Also, the median effective dose (ED50) in the data set on Mus musculus [3] came to 10.9 mg/kg.

With `Cc1ccccc1NC(=O)[C@@H]1CCCN1C.Cl`, the LD50 at 72 h in data set [2] came out at 32.5 mg/kg. In addition, the ED50 in the data set with Mus musculus [3] was more than 16.3 mg/kg.

`CCCCN1CCCC1C(=O)Nc1ccccc1C(F)(F)F.Cl` (mixture of isomers): in the data set on Mus musculus [1], the “Ratio LD50/ED50” value is recorded as 6.1. Further, in data set [2], the LD50 at 72 h came to 35.5 mg/kg. Also, in the data set with Mus musculus [3], the ED50 is 5.8 mg/kg. Also, the Time in the data set with Oryctolagus cuniculus was 20.4 min.

For the molecule `CCCCN1CCCC1C(=O)Nc1ccccc1CC.Cl` (mixture of isomers), the “Ratio LD50/ED50” value with Mus musculus [1] stood at 4.2. In [2], this molecule showed a 50% lethal dose (LD50) at 72 h of 30 mg/kg. Further, the ED50 with Mus musculus [3] is 7.1 mg/kg. In addition, the Time in the data set on Oryctolagus cuniculus is listed as 12.7 min.

For the molecule `CCCCN1CCCC1C(=O)Nc1ccccc1I.Cl` (mixture of isomers), the “Ratio LD50/ED50” value in the data set with Mus musculus [1] came out at 5.6. In addition, the 50% lethal dose (LD50) at 72 h in data set [2] is 41 mg/kg. The median effective dose (ED50) with Mus musculus [3] was 7.3 mg/kg. Besides, the Time in the data set on Oryctolagus cuniculus amounted to 20.3 min.

Regarding `CCCCN1CCCC1C(=O)Nc1ccc(Cl)cc1Cl.Cl` (mixture of isomers), the 50% lethal dose (LD50) at 72 h in data set [2] was found to be 32.5 mg/kg. Besides, the ED50 in the data set with Mus musculus [3] is more than 16.3 mg/kg.

With `CCCCN1CCCC1C(=O)Nc1ccc(Br)cc1Br.Cl` (mixture of isomers), the “Ratio LD50/ED50” value with Mus musculus [1] worked out at 3.5. The LD50 at 72 h in data set [2] was determined as 239 mg/kg. The 50% effective dose (ED50) in the data set with Mus musculus [3] amounted to 69 mg/kg.

Consider `CCCCCN1CCCC1C(=O)Nc1ccccc1C.Cl` (mixture of isomers), for which, in the data set on Mus musculus [1], the “Ratio LD50/ED50” value stood at 5.9. The molecule also displayed an LD50 at 72 h in data set [2] of 32.5 mg/kg. For the same molecule, the median effective dose (ED50) with Mus musculus [3] turned out to be 5.5 mg/kg. Also, in the data set with Oryctolagus cuniculus, the Time is 59.8 min.

As for `CCCCCCN1CCCC1C(=O)Nc1ccccc1C.Cl` (mixture of isomers), in the data set on Mus musculus [1], the “Ratio LD50/ED50” value came out at 6.3. Further, the Time with Rattus norvegicus [4] was 115 min; in the data set on Rattus norvegicus [5], 1 min; in the data set with Oryctolagus cuniculus, 75.7 min. The LD50 at 72 h in [2] is 35.5 mg/kg. Also, the median effective dose (ED50) in the data set on Mus musculus [3] was 5.6 mg/kg.

In the case of `Cc1ccccc1NC(=O)C1CCCN1C1CCCCC1.Cl` (mixture of isomers), in [2], the median lethal dose (LD50) at 72 h came out at 12.9 mg/kg. The ED50 in the data set with Mus musculus [3] is more than 6.5 mg/kg. The Time with Oryctolagus cuniculus turned out to be 46.5 min.

On to `Cc1ccc(NC(=O)C2CCCN2C2CCCCC2)c(C)c1.Cl` (mixture of isomers), for which the “Ratio LD50/ED50” value with Mus musculus [1] is 7.3. Moreover, the figures for the Time in the data set on Rattus norvegicus [4], with Rattus norvegicus [5] and with Oryctolagus cuniculus were 126.3 min, 1 min and 73.2 min, respectively. Moreover, the 50% lethal dose (LD50) at 72 h in data set [2] was 65 mg/kg. The ED50 with Mus musculus [3] came to 8.9 mg/kg.

Turning to `Cl.O=C(Nc1ccccc1Cl)C1CCCN1C1CCCCC1` (mixture of isomers), the “Ratio LD50/ED50” value in the data set on Mus musculus [1] is on record as 6.9. The molecule further had an LD50 at 72 h in [2] of 95 mg/kg. Further, the ED50 with Mus musculus [3] stood at 13.7 mg/kg. For the same molecule, in the data set on Oryctolagus cuniculus, the Time came out at 41.3 min.

In data set [2], `CCN1CCCC1C(=O)Nc1ccccc1C.Cl` (mixture of isomers) showed a 50% lethal dose (LD50) at 72 h of 36.8 mg/kg. Also, the 50% effective dose (ED50) in the data set on Mus musculus [3] was more than 18.4 mg/kg.

Take `CCCCN1CCCC1C(=O)Nc1ccccc1C.Cl` (mixture of isomers): the Time with Rattus norvegicus [6] came to 12.5 min; in the data set on Rattus norvegicus [5] it was 1 min; with Oryctolagus cuniculus, 49.4 min. Besides, in the data set with Mus musculus [1], the “Ratio LD50/ED50” value was found to be 3. Further, the LD50 at 72 h in data set [2] is 16.3 mg/kg. In addition, the median effective dose (ED50) in the data set on Mus musculus [3] came to 5.4 mg/kg.

With `CCCCN1CCCC1C(=O)Nc1c(C)cccc1C.Cl` (mixture of isomers), the Time in the data set on Rattus norvegicus [6] is recorded as 20 min; in the data set on Rattus norvegicus [5] it was 1 min; in the data set with Oryctolagus cuniculus, 57.5 min. Moreover, the Activity in the data set with Rattus norvegicus [7] turned out to be 90%. The 50% lethal dose (LD50) at 72 h in data set [2] was 9.2 mg/kg. Further, in the data set with Mus musculus [3], the ED50 is more than 4.6 mg/kg.

With `CCCCN1CCCC1C(=O)Nc1ccc(C)cc1C.Cl` (mixture of isomers), in data set [2], the LD50 at 72 h came out at 60 mg/kg. Moreover, the 50% effective dose (ED50) in the data set with Mus musculus [3] was more than 30 mg/kg. The Time with Oryctolagus cuniculus is reported as 59 min.

Regarding `CCCCN1CCCC1C(=O)Nc1ccccc1C` (racemic), in the data set on Rattus norvegicus [8], the result was inactive.

Turning to `CCCCN1CCCCC1C(=O)Nc1c(C)cccc1C` (stereo not drawn) [BUPIVACAINE], the Time with Rattus norvegicus [6] is listed as 102.5 min; in the data set with Rattus norvegicus [4], 155 min; in the data set with Rattus norvegicus [5], 1 min; with Oryctolagus cuniculus, 94 min. The “Ratio LD50/ED50” value with Mus musculus [1] is on record as 2.5. Further, the LD50 at 72 h in data set [2] was determined as 8.9 mg/kg. For the same molecule, the 50% effective dose (ED50) with Mus musculus [3] is 3.5 mg/kg.

Take `Cc1cc(C)c(NC(=O)C2CCCN2C2CCCCC2)c(C)c1.Cl` (stereo not drawn) [CYCLOMECAINE]: the “Ratio LD50/ED50” value in the data set on Mus musculus [1] turned out to be 5.2. In addition, the 50% lethal dose (LD50) at 72 h in [2] came out at 15 mg/kg. Further, the 50% effective dose (ED50) with Mus musculus [3] came to 2.9 mg/kg. In addition, the Time in the data set with Oryctolagus cuniculus is on record as 124.5 min.

Regarding `CCN(CC)CC(=O)Nc1c(C)cccc1C` [LIDOCAINE], in the data set on Mus musculus [3], the ED50 was 7.7 mg/kg. Besides, the Time with Oryctolagus cuniculus was determined as 37.8 min.

Take `CCCN1CCCC[C@H]1C(=O)Nc1c(C)cccc1C` [ROPIVACAINE]: the Time in the data set on Rattus norvegicus [6] amounted to 58.8 min; with Rattus norvegicus [4], 80 min; in the data set with Rattus norvegicus [5], 1 min; in the data set on Oryctolagus cuniculus it was 58.4 min. Moreover, the “Ratio LD50/ED50” value with Mus musculus [1] stood at 3.8. Moreover, the 50% lethal dose (LD50) at 72 h in data set [2] was 14.1 mg/kg. Besides, the ED50 with Mus musculus [3] came to 3.7 mg/kg.

Broadly, the LD50 is the dose expected to kill half of the subjects tested. A word on the ED50: it is the dose at which the effect has come halfway, by size or by number of responders.

Values taken from ChEMBL document CHEMBL2385077, “Synthesis, local anaesthetic and antiarrhythmic activities of N-alkyl derivatives of proline anilides” (Eur J Med Chem, 2013).
